Activity calls are given as the source filed them. No cut-off for these calls is given here.
What was measured:
[1] = target: T1, Melatonin receptor type 1B (Homo sapiens, UniProt P49286); assay: Displacement of 2-[125I]-iodomelatonin from human melatonin receptor-2 transfected in CHO cell membranes after 120 mins
T1 sequence (P49286 whole entry): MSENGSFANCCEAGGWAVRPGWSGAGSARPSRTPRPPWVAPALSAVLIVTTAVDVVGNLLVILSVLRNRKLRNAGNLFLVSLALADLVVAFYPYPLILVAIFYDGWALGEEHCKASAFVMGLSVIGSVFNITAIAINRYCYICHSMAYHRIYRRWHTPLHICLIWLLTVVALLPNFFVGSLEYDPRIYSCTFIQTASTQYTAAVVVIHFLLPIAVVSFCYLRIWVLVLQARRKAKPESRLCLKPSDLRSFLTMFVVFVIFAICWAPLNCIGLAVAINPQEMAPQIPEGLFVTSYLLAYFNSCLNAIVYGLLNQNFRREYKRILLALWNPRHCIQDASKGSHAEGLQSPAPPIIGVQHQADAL

[2] = target: Melatonin receptor type 1A (Homo sapiens, UniProt P48039); assay: Agonist activity at human melatonin receptor-1 transfected in CHO cell membranes after 1 hr by GTPgammaS binding assay relative to melatonin; type: functional
Chain of Melatonin receptor type 1A (P48039 whole entry): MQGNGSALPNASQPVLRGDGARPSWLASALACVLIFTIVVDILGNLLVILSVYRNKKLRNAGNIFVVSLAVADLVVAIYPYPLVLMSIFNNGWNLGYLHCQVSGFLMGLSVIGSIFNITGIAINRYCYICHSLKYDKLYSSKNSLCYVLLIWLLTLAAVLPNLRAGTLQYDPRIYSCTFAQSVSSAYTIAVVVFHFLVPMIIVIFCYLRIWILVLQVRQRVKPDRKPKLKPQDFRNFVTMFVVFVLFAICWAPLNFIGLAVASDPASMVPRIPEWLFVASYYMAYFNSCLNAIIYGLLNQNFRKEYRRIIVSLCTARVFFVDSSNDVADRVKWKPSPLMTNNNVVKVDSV
Procedure, shortened: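 CHO membranes (20 µg/mL) stably expressing human MT1 or MT2 in 20 mM HEPES pH 7.4, 100 mM NaCl, 3 µM GDP, 3 mM MgCl2, 20 µg/mL saponin. Incubated with 0.2 nM [35S]GTPγS for 1 h at rt, then filtered. Non-specific binding defined with 10 µM GTPγS. Seven concentrations in duplicate; EC50 and Emax fitted.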

[3] = (§1) Induction of primary neuronal stem cell differentiation derived from subgranular zone of dentate gyrus of Wistar rat hippocampus assessed as upregulation of TuJ1 expression at 10 uM incubated for 7 days followed by 48 hrs incubation in presence of serum and absence of EGF by DAPI staining-based fluorescence microscopic analysis in presence of melatonin receptor antagonist luzindole; type: functional; conditions: Primary neuron
Procedure, shortened: (§2)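 Neurospheres came from the SGZ of the dentate gyrus of adult male Wistar rats (8-12 weeks). They were grown in DMEM/F12 with 10 ng/mL EGF, 10 ng/mL FGF and B27. After 3 days, cultures were treated with compounds for 7 days. They were then plated on poly-L-lysine coverslips for 48 h with serum and without growth factors. Cells were immunostained for TuJ1 and MAP-2 with DAPI nuclei. Positive cells were counted by fluorescence microscopy in five NS per condition over three independent experiments. Untreated cultures gave basal values.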

[4] = as §1, with “maturation” for “differentiation”, “MAP-2” for “TuJ1”, “days” for “days followed by 48 hrs incubation in presence of serum and absence of EGF”; type: functional, tissue-based; conditions: Primary neuron; procedure, shortened: as §2
[5] = Induction of primary neuronal stem cell maturation derived from subgranular zone of dentate gyrus of Wistar rat hippocampus assessed as upregulation of MAP-2 expression incubated for 7 days by DAPI staining-based fluorescence microscopic analysis; type: functional; conditions: Primary neuron; procedure, shortened: as §2
[6] = target: Cannabinoid receptor 2 (Homo sapiens) (UniProt P34972); assay: Binding affinity to CB2 receptor (unknown origin) at 10 uM
Chain of Cannabinoid receptor 2 (Homo sapiens) (P34972 whole entry): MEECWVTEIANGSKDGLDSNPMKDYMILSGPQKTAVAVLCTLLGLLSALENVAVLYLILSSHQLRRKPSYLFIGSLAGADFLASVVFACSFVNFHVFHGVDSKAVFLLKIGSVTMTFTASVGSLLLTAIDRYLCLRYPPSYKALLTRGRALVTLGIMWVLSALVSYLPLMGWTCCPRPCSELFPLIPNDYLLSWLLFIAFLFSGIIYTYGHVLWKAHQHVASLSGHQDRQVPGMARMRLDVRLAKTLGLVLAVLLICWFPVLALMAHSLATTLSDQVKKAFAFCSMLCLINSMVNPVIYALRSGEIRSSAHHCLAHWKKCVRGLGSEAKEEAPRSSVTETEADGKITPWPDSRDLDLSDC

[7] = target: 5-hydroxytryptamine receptor 2A (Homo sapiens) (UniProt P28223); assay: Binding affinity to 5HT-2A receptor (unknown origin) at 10 uM
Chain of 5-hydroxytryptamine receptor 2A (Homo sapiens) (P28223 whole entry): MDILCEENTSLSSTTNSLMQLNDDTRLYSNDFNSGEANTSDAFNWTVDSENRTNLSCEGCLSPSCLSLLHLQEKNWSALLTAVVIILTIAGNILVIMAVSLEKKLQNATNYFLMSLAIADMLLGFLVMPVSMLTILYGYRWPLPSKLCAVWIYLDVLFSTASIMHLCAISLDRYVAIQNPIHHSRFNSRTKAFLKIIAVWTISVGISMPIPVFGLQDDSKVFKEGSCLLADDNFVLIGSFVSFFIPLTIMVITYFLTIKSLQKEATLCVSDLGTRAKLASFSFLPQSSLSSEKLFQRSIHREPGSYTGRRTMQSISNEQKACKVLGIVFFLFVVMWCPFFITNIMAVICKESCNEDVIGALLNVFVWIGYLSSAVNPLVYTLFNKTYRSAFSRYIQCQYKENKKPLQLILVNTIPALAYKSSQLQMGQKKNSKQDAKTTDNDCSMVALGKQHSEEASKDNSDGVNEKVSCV

[8] = target: 5-hydroxytryptamine receptor 2B (Homo sapiens) (UniProt P41595); assay: Binding affinity to 5HT-2B receptor (unknown origin) at 10 uM
Chain of 5-hydroxytryptamine receptor 2B (Homo sapiens) (P41595 whole entry): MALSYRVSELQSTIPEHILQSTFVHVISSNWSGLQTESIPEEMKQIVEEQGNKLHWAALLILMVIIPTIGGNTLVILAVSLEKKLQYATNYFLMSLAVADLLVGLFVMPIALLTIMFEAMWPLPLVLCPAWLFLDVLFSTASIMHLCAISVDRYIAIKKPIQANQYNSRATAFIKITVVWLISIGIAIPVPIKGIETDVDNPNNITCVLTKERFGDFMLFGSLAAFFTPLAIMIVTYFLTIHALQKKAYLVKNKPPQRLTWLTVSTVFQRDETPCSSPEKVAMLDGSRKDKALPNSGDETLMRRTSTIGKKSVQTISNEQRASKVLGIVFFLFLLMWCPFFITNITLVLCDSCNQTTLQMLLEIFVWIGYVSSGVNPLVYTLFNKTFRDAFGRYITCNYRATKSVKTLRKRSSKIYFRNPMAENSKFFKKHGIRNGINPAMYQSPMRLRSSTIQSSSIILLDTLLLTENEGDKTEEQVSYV

[9] = target: T2, 5-hydroxytryptamine receptor 2C (Homo sapiens) (UniProt P28335); assay: Binding affinity to 5HT-2C receptor (unknown origin) at 10 uM
T2 sequence (whole entry): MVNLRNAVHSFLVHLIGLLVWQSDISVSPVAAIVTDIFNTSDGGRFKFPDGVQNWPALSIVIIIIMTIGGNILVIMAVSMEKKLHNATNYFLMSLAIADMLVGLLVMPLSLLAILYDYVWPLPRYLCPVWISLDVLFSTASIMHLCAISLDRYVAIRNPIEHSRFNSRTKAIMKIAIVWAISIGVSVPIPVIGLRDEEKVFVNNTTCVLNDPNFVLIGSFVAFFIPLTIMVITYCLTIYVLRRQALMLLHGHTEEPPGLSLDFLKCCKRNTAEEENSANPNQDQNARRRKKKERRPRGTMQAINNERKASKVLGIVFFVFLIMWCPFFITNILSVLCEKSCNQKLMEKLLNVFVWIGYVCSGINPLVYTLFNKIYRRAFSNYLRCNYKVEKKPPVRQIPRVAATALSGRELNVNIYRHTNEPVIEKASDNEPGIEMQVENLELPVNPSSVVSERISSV

[10] = target: Sodium-dependent serotonin transporter (Homo sapiens) (UniProt P31645); assay: Binding affinity to SERT (unknown origin) at 10 uM
Chain of Sodium-dependent serotonin transporter (Homo sapiens) (P31645 whole entry, looked up): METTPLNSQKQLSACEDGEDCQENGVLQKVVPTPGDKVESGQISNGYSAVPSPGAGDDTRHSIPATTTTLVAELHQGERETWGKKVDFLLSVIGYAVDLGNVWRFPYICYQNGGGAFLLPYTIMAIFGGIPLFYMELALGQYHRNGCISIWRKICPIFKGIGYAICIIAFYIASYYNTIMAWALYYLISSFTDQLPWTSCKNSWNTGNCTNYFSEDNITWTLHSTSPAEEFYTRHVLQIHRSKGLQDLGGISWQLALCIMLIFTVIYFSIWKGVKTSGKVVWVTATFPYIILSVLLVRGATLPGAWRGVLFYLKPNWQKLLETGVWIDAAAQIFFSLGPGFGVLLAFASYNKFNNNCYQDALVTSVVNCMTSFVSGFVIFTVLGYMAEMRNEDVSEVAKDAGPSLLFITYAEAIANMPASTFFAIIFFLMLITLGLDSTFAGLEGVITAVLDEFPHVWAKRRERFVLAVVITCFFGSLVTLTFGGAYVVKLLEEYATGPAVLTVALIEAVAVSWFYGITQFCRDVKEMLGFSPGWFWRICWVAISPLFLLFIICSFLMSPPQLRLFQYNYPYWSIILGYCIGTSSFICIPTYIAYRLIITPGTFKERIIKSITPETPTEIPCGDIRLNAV

[11] = target: T3, Retinoic acid receptor alpha (Homo sapiens) (UniProt P10276); assay: Binding affinity to RARalpha (unknown origin) at 10 uM
T3 sequence (whole entry): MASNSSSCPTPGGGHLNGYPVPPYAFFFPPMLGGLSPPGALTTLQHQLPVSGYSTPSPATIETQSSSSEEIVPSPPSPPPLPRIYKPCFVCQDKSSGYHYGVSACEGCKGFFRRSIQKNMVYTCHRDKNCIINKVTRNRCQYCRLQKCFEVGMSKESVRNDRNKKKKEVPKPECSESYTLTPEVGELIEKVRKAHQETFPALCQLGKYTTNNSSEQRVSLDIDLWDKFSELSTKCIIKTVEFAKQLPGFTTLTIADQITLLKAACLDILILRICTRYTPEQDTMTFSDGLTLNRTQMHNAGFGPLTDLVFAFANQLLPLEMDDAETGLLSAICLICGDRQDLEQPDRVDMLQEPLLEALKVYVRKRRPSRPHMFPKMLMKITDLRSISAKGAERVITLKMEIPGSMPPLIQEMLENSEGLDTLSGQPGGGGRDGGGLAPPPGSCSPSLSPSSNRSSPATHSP

[12] = target: T4, Melatonin receptor type 1B (Homo sapiens) (UniProt P49286); assay: Agonist activity at human recombinant melatonin receptor-2 expressed in CHO cells assessed as decrease of cAMP level after 10 mins by HTRF assay relative to melatonin; type: functional, cell-based
T4 sequence (whole entry): T1 sequence (P49286 whole entry)

## COc1ccc2[nH]cc(CCc3nnc(C)o3)c2c1
[1]
  Ki: 190 nM
[2]
  Emax: 19%
[3]
  Activity: inactive
[4]
  Activity: inactive
[5]
  Activity: Dose-dependent effect
[6]
  Activity: inactive
[7]
  Activity: inactive
[8]
  Activity: inactive
[9]
  Activity: inactive
[10]
  Activity: inactive
[11]
  Activity: inactive
[12]
  Emax: 92%
